Published values collected from several papers.
Lines come from different studies, so protocols differ.
CDK7 with cyclin H: Cyclin-dependent kinase 7, with cyclin H (CDK7, Homo sapiens, UniProt P50613)
PTGER4: Prostaglandin E2 receptor EP4 subtype (PTGER4, Homo sapiens, UniProt P35408)
HTR1B: 5-hydroxytryptamine receptor 1B (HTR1B, Homo sapiens, UniProt P28222)
Calcitonin-gene-related peptide receptor, CALCRL/RAMP1: Calcitonin-gene-related peptide receptor, CALCRL/RAMP1 (Homo sapiens, UniProt O60894+Q16602)

`CC(/C=C/C=C(\C)C(=O)O)=C\C=C\C=C(C)\C=C\C=C(/C)C(=O)O` gave an inhibition of 38.3% (CDK7 with cyclin H; enzyme activity; inhibitor; ADP detection; 10 µM).
With `CCN(Cc1ccccc1C(F)(F)F)C(=O)C1CCN(S(=O)(=O)c2ccc3[nH]ncc3c2)CC1` the inhibition was 33% (PTGER4; ligand displacement; radioligand; 10 µM).
`COc1cc(NC(C)=O)c(Cl)cc1C(=O)Nc1nccs1` has an inhibition of -0.8% (HTR1B; ligand displacement; radioligand; 10 µM).
`CC1=C(/C=C/C(C)=C/C=C/C(C)=C/C=C/C=C(C)/C=C/C=C(C)/C=C/C2=C(C)CCCC2(C)C)C(C)(C)CCC1` has an inhibition of 19.7% (CDK7 with cyclin H; enzyme activity; inhibitor; ADP detection; 10 µM).
With `CCCNc1nc2ccccc2n1Cc1ccc(Cl)cc1` the inhibition was -13.2% (HTR1B; ligand displacement; radioligand; 10 µM).
`O=C(c1ccc(Cl)cc1)N(Cc1ccccc1)C1CCCCC1` gave an inhibition of -20.2% (Calcitonin-gene-related peptide receptor, CALCRL/RAMP1; cell-free assay; 10 µM).
The inhibition of `CCN(c1cc(C#CCN2CCOCC2)cc(C(=O)NCc2c(C)cc(C)[nH]c2=O)c1C)[C@H]1CC[C@H](N(C)CCOC)CC1` is reported as 7% (Histone-lysine N-methyltransferase EHMT2 (EHMT2, Homo sapiens, UniProt Q96KQ7); enzyme activity; inhibitor; 1 µM).
`O=c1cc(-c2ccccc2)oc2c1ccc1ccccc12` gave an inhibition of 29.9% (CDK7 with cyclin H; enzyme activity; inhibitor; ADP detection; 10 µM).
`Cc1ccc(CNC(=O)[C@H](CCc2ccccc2)NC(=O)[C@H](CCc2ccccc2)NC(=O)[C@H](CCc2ccccc2)NC(=O)c2cnc(C)cn2)cc1` gave an inhibition of -9% (Calpain-1 catalytic subunit (CAPN1, Homo sapiens, UniProt P07384); enzyme activity; inhibitor; 100 µM).
The inhibition of `CCN(CC)c1ccc(C2Nc3ccc(C(=O)c4ccccc4)cc3NC3=C2C(=O)CC(C)(C)C3)cc1` (stereo not shown) is reported as 7% (PTGER4; ligand displacement; radioligand; 10 µM).
For `Oc1cccc(Nc2nc(-c3ccc(F)cc3F)cs2)c1`, the inhibition was 3% (Calcitonin-gene-related peptide receptor, CALCRL/RAMP1; cell-free assay; 10 µM).
With `Oc1ccc(/C=C/c2cc(O)cc(O)c2)cc1` the inhibition was 40% (CDK7 with cyclin H; enzyme activity; inhibitor; ADP detection; 10 µM).
`O=C(CSc1nc2nccnc2c(=O)n1CCc1ccccc1)Nc1nccs1` gave an inhibition of 13% (Phosphatidylinositol 4-phosphate 5-kinase type-1 beta (PIP5K1B, Homo sapiens, UniProt O14986); enzyme activity; inhibitor; 10 µM).
`O=C(/C=C/C=C/c1ccc2c(c1)OCO2)N1CCCCC1` gave an inhibition of 39.4% (CDK7 with cyclin H; enzyme activity; inhibitor; ADP detection; 10 µM).
The inhibition of `CC(CN(C)C)C(Oc1cccc2ccccc12)c1cccs1` (stereo not shown) is reported as < 70% (Sodium-dependent dopamine transporter (Slc6a3, Rattus norvegicus, UniProt P23977); ligand displacement; radioligand; 10 µM; cell membranes).
With `CN(C)C1CCN(CC#Cc2nn(C3CCCC3)c3nc(NCc4ccccc4)ncc23)C1` (stereo not shown) the inhibition was 0% (Tyrosine-protein kinase SYK (SYK, Homo sapiens, UniProt P43405); enzyme activity; inhibitor; FRET; 1 µM).
